Bioassay records as filed in PubChem BioAssay.
LMPTP inh: LMPTP (human) inhibition | recombinant LMPTP-A, OMFP fluorogenic substrate, fluorescence intensity | 0.22% of 360,000 active | inhibition, % at 20 µM;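 active = compounds that cut the enzyme signal by at least half of the control window in the single-dose screen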;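 also: plate controls were DMSO wells with enzyme plus substrate for no effect and substrate without enzyme for full effect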
Target sequence (P24666 whole entry, looked up): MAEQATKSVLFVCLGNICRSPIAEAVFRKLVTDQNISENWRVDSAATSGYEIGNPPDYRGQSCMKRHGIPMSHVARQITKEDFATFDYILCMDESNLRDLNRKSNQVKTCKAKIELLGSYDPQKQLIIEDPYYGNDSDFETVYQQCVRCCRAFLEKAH
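Test system – LMPTP-A phosphatase enzyme · Quantity – 0.625 nM LMPTP-A final · Reagent – OMFP substrate, 400 µM final · Dosing – one test concentration per compound, 20 µM, with 3% DMSO overall · Timing – 50 min enzyme reaction at room temperature, protected from light · Detection – fluorescence intensity · Controls – substrate-only low control, DMSO enzyme-plus-substrate high control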
DNMT1 inh: blocks human DNA methyltransferase DNMT1. P26358. DNMT1 molecular beacon, Hinp1I cleavage, fluorescence. inhibition (reported as % activation of signal), % at 10 µM. 0.83% of 360,000 active. AID 588458; in the data active = inhibition above about 50%
SUMO1 PPI mod: modulators of human SUMO1-mediated protein-protein interactions | P63165 | SUMO1 binding to a labelled peptide, TR-FRET, 1 h | inhibition, % at 20 µM | 0.33% of 360,000 active | AID 602429; in the data active = inhibition above about 37%
Target sequence (P63165 whole entry, looked up): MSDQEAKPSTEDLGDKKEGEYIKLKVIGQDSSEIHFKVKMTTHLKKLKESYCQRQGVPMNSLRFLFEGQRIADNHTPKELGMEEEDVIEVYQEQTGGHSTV
Scp1 inh: blocks human Scp-1 phosphatase activity; Recombinant Scp1, phosphopeptide, malachite green phosphate absorbance; inhibition, % at 20 µM; 0.88% of 340,000 active; AID 493091;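 active = inhibition above about 50% at 20 µM, limit read from the data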;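 also: plate controls were DMSO wells with enzyme for no effect and wells lacking enzyme for full effect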
Target sequence (Q9GZU7 76-261 limits assumed): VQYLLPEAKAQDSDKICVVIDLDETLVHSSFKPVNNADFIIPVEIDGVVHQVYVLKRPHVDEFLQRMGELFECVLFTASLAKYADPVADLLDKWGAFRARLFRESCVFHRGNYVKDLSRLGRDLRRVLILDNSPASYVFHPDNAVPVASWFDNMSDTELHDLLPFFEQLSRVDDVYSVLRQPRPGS
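Material – SCP-1 phosphatase catalytic domain, residues 76-261 · Buffer or medium – Acidic Tris acetate buffer with magnesium and detergent · Also added – Phospho 17-mer peptide substrate · Compound – single 20 µM dose, 1% DMSO · Times – 45 min room-temperature reaction, 5 min colour, 30 min stabiliser · Technique – Phosphate-binding colour reagent, absorbance read at 630 nm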
STEP block: blocks human striatal-enriched tyrosine phosphatase | recombinant STEP, OMFP fluorogenic substrate, fluorescence | 0.25% of 360,000 active | AID 588621 | inhibition, % at 20 µM;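 active = inhibition at 20 µM, scaled per plate between control wells, above about 37%, limit read from the data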;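 also: 0% = DMSO with enzyme and substrate and 100% = substrate only without enzyme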
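Assay system: isolated STEP enzyme. Buffer or medium: pH 6.0 Bis-Tris with DTT and Tween 20. Also added: fluorogenic phosphatase substrate OMFP at 25 µM final. Dosing: 20 µM, 1% DMSO. Timing: 20 min reaction, room temperature, in the dark. Measured by: fluorescence intensity, excitation 480 nm, emission 540 nm. Evaluation: normalized % inhibition.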
Rpn11 block: Rpn11 (human) deubiquitinase inhibition; O00487; human 26S proteasome, Ub4-pepOG fluorescence polarization; 20S core pre-blocked with epoxomicin; inhibition, % at 20 µM; 0.59% of 360,000 active; AID 588493;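 active = inhibition at 20 µM, scaled to each plate's controls, above about 33%, limit read from the data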
Rpn11 confirm: confirmation of human proteasome Rpn11 inhibitors. shares compounds with Rpn11 block. purified human 26S proteasome, Ub4-pepOG fluorescence polarization; proteasome pretreated with epoxomicin. inhibition, % at 20 µM. 29% of 1,900 active
MMP-2 inh: counter-screen for RPN11 inhibitors: inhibition of human MMP-2; recombinant MMP-2, FRET peptide cleavage fluorescence; inhibition, % at 20 µM; shares compounds with Rpn11 block; 4% of 1,900 active;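 also: human MMP-2 activated beforehand with APMA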
Thrombin FP: counter-screen for RPN11 inhibitors: inhibition of bovine thrombin; shares compounds with Rpn11 block; bovine thrombin cleavage of Ub4-pepOG, fluorescence polarization; inhibition, % at 20 µM; 13% of 1,900 active; AID 602333;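 active = mean inhibition at least 40% at 20 µM, or signal 3 deviations below plate average, so some actives read negative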;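 also: plate controls were thrombin with DMSO for no effect and buffer wells lacking thrombin for full effect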
* marks the source's active call; other numbers are inactive results; x = not tested or not shown; + = active, no number. Shown are actives, neighbours in structure and some others; about 2.3% of the full set was active somewhere. Rule as the data show it, unless noted: active = inhibition above about 40%; inactive = the rest.

SMILES	LMPTP inh	DNMT1 inh	SUMO1 PPI mod	Scp1 inh	STEP block	Rpn11 block	Rpn11 confirm	MMP-2 inh	Thrombin FP
Fc1ccc(-c2nc3c4ccccc4ccn3c2Cc2cccc(Cl)c2)cc1	6.2	-0.7	0.8	x	-1.9	43.2*	67.7*	3.7	73.9*
COc1ccc(C2=NC(=O)NC2c2ccc(OC)cc2)cc1 (stereo unspecified)	-1.4	-0.3	-2.4	-9.0	1.2	38.6*	9.5	-13.5	-6.2
Cc1nnc(SCc2nc3scc(-c4ccccc4)c3c(=O)[nH]2)s1	0.6	-1.6	-3.3	-0.8	-1.3	43.2*	42.5*	-1.9	32.2
COc1cc(-c2nc3cccc(C)n3c2NCC2CCCO2)ccc1O (stereo unspecified)	16.7	0.3	-0.3	-8.9	1.3	42.0*	0.9	-29.9	+
CCc1ccc(-n2c(O)c(C=NCCN(CC)CC)c(=O)[nH]c2=O)cc1	-4.0	3.2	-3.3	10.4	0.4	75.2*	38.5	-38.2	19.5
CC(=O)Nc1ccc(SCC(=O)c2cc(C)n(-c3ccccc3)c2C)cc1	-1.8	-1.4	-1.4	-2.6	1.3	6.3	x	x	x
Cc1nc(SCc2nc3ccccc3[nH]2)c2oc3cc(Br)ccc3c2n1	2.6	-5.5	-30.4	5.4	3.5	82.6*	45.0*	4.5	42.9*
Cc1ccccc1-n1c(C)cc(/C=N/Nc2ccc([N+](=O)[O-])cn2)c1C	2.5	1.7	-18.9	11.7	-1.9	21.5	x	x	x
Clc1ccc(-c2nc(-c3ccncc3)no2)c(Cl)c1	1.8	22.6	3.0	-10.9	3.1	32.7	x	x	x
Cc1ccc(N(C(C)C(=O)NCc2ccncc2)S(C)(=O)=O)cc1C (stereo unspecified)	-1.1	0.3	1.1	1.2	0.7	-0.4	x	x	x
COC(=O)c1[nH]c2ccc(C)cc2c1NC(=O)CN1CCCc2ccccc21	4.9	12.7	-12.2	-10.5	1.2	66.4*	48.4*	-142.9	7.2
COc1cc2c(cc1NC(=S)NC(=O)/C=C/c1ccc(OC)c(OC)c1)oc1ccccc12	3.5	3.0	-3.0	-0.8	-1.7	-1.8	x	x	x
COc1ccc(-c2noc3c2-c2nc(-c4ccccc4Cl)sc2CC3)cc1	1.8	0.1	-1.0	-17.0	2.4	-8.0	x	x	x
CCn1nc(NC(=O)c2ccccn2)c2cc3cccc(C)c3nc21	0.1	2.6	-2.5	-9.3	1.4	68.1*	4.2	-25.5	14.9
Cc1cc(C)n(/N=C/c2c[nH]c3ccccc23)c(=O)c1C#N	0.6	3.8	-3.7	0.5	-0.7	-1.4	x	x	x
CCOC1=C/C(=C/c2c(N)n3nc(CC(=O)N4CCCC4)sc3nc2=O)C=CC1=O	0.2	3.9	-17.7	12.7	2.0	71.2*	34.8	22.6	38.4
O=C(CCN1CCc2ccccc2C(c2ccccc2)C1)c1ccc2c(c1)OCCO2 (stereo unspecified)	0.0	-9.8	7.4	-9.3	-4.3	57.4*	-13.0	-29.2	-11.8
CC1=CN2C(=N)/C(=C/c3ccc(Sc4ccc(C)cc4)o3)C(=O)N=C2S1	4.0	3.3	-11.7	9.2	0.6	47.7*	34.4	-15.0	11.7
CN(CCO)c1ccc(C=NNc2ccc([N+](=O)[O-])cc2S(=O)(=O)Nc2ccccc2C(=O)O)cc1	6.7	-32.2	8.9	16.0	1.6	90.0*	72.9*	-15.0	39.9
CCCn1c(SCC(=O)N(CC)c2c(N)n(Cc3ccccc3)c(=O)[nH]c2=O)nnc1-c1ccncc1	-0.3	5.7	1.1	2.1	2.1	-3.3	x	x	x
Cc1cc(C(F)(F)F)nc(SCCN2CCOCC2)c1C#N	-1.1	-0.2	4.6	-5.2	-1.6	44.5*	50.0*	-13.1	29.3
